Data reported in ChEMBL document CHEMBL2407059, “Discovery and characterization of carbamothioylacrylamides as EP2 selective antagonists” (ACS Med Chem Lett, 2013).
pIC50: −log10 of the molar value. ≈ marks a conversion by molar mass, not a printed value. Calls of active or inactive are those of the source. The rule behind the calls is not given here.

Assays:
[1] = tested on: C6; assay: Cytotoxicity against rat C6 cells after 48 hrs; type: cell-based; details: c6, 48 h
In short: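 C6G cells are incubated with compound for 48 h, then cell viability is measured and CC50 derived.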

[2] = biological target: Prostacyclin receptor (Homo sapiens) (UniProt P43119); assay: Antagonist activity at human IP receptor overexpressed in rat C6 cells assessed as inhibition of iloprost-induced cAMP accumulation incubated for 10 mins prior to iloprost addition measured after 40 mins by TR-FRET assay; type: functional, cell-based
Chain of Prostacyclin receptor (Homo sapiens) (P43119 whole entry): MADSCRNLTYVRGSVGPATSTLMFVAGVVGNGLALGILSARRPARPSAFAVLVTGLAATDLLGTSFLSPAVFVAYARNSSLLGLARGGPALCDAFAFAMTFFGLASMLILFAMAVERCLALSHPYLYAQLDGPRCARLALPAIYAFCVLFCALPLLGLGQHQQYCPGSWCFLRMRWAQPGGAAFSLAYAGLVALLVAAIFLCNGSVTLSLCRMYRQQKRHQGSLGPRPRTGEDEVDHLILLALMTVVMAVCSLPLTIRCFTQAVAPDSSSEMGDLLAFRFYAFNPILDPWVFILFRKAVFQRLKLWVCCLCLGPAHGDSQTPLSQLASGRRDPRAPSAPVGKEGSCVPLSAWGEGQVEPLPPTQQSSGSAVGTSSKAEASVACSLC

[3] = biological target: T1, Prostaglandin D2 receptor (Homo sapiens) (UniProt Q13258); assay: Antagonist activity at human DP1 receptor overexpressed in rat C6 cells assessed as inhibition of BW245C-induced cAMP accumulation incubated for 10 mins prior to BW245C addition measured after 40 mins by TR-FRET assay; type: functional, cell-based
T1 sequence (whole entry): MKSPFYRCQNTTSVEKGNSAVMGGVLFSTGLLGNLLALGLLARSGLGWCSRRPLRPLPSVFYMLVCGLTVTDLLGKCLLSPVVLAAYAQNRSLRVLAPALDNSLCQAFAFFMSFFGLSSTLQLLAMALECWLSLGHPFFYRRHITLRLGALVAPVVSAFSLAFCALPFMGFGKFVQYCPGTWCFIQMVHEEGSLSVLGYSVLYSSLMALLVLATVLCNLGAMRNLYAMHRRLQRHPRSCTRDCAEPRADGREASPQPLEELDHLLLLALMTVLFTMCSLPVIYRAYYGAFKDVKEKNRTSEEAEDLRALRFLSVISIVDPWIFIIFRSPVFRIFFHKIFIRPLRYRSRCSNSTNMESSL

[4] = biological target: Prostaglandin E2 receptor EP4 subtype (Homo sapiens) (UniProt P35408); assay: Antagonist activity at human EP4 receptor overexpressed in rat C6 cells assessed as inhibition of PGE2-induced cAMP accumulation incubated for 10 mins prior to PGE2 addition measured after 40 mins by TR-FRET assay; type: functional, cell-based
Chain of Prostaglandin E2 receptor EP4 subtype (Homo sapiens) (P35408 whole entry): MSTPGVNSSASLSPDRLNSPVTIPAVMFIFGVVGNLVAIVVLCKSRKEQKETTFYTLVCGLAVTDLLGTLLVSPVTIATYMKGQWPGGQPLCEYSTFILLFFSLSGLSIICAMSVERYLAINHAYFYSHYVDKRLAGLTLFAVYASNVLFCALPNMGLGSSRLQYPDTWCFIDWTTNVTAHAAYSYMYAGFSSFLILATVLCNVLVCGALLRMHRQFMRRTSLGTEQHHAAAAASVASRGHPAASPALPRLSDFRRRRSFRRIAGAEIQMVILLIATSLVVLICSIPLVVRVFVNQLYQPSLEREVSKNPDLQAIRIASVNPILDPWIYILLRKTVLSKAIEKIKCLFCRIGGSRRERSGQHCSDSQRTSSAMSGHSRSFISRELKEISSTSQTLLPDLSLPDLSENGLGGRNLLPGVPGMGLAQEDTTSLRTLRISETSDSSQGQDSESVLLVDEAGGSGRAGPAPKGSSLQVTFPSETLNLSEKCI

[5] = biological target: T2, Prostaglandin E2 receptor EP2 subtype (Homo sapiens, UniProt P43116); assay: Competitive antagonist activity at human EP2 receptor overexpressed in rat C6 cells by Schild plot analysis; type: cell-based
T2 sequence (P43116 whole entry): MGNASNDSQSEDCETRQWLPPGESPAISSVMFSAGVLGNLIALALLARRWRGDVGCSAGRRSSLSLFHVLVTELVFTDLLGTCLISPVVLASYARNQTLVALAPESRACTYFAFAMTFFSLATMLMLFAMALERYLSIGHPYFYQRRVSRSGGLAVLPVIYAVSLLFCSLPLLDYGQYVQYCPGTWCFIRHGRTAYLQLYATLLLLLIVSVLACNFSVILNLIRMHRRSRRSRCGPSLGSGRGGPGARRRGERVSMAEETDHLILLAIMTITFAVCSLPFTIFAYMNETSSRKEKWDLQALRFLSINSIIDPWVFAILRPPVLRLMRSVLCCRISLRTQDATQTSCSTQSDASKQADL

[6] = Metabolic stability in mouse liver microsomes assessed as compound remaining at 1 to 10 uM after 60 mins; type: ADME, Microsome; details: read-out: Stability
[7] = Metabolic stability in human liver microsomes assessed as compound remaining at 1 to 10 uM after 60 mins; type: ADME, Microsome; details: read-out: Stability
[8] = biological target: Prostaglandin E2 receptor EP2 subtype (Mus musculus) (UniProt Q62053); assay: Inhibition of EP2 receptor-mediated mouse P388D1 macrophage activation assessed as inhibition of butaprost-induced IL-12 mRNA expression at 10 uM incubated for 1 hr prior to butaprost-challenge measured after 2 hrs by qRT-PCR analysis
Chain of Prostaglandin E2 receptor EP2 subtype (Mus musculus) (Q62053 whole entry): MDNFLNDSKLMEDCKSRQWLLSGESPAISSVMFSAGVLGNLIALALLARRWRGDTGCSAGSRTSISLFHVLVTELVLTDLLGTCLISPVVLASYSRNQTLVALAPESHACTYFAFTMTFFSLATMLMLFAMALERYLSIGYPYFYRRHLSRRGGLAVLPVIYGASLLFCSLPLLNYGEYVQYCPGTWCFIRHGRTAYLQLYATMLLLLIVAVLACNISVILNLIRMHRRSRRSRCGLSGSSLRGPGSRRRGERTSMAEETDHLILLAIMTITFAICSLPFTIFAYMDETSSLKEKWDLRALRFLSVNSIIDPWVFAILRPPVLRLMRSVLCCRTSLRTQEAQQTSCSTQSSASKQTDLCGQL
In short: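 P388D1 macrophage line pretreated 1 h with test agent at 10 μM or vehicle, then stimulated with the EP2-selective agonist butaprost (10 μM) for 2 h. Inflammatory mediator mRNA quantified by qRT-PCR. n = 3–4, mean ± SEM, one-way ANOVA with post hoc Bonferroni test.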

[9] = biological target: Prostaglandin E2 receptor EP2 subtype (Mus musculus) (UniProt Q62053); assay: Inhibition of EP2 receptor-mediated mouse P388D1 macrophage activation assessed as inhibition of butaprost-induced TNF-alpha mRNA expression at 10 uM incubated for 1 hr prior to butaprost-challenge measured after 2 hrs by qRT-PCR analysis
In short: (§1)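 P388D1 mouse macrophages pretreated 1 h with 10 μM antagonist or vehicle, then stimulated 2 h with EP2-selective agonist butaprost (10 μM). Inflammatory mediator mRNA quantified by qRT-PCR; n = 3–4, mean ± SEM, one-way ANOVA with post hoc Bonferroni test.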

[10] = Aqueous solubility of the compound in PBS buffer at pH 7.0 by nephelometry; type: physicochemical
[11] = biological target: Prostaglandin E2 receptor EP4 subtype (Homo sapiens) (UniProt P35408); assay: Inhibition of human EP4 receptor overexpressed in rat C6G cells up to 40 uM by TR-FRET assay; type: cell-based
[12] = biological target: Prostaglandin E2 receptor EP2 subtype (Mus musculus) (UniProt Q62053); assay: Inhibition of EP2 receptor-mediated mouse P388D1 macrophage activation assessed as inhibition of butaprost-induced IL-1beta mRNA expression at 10 uM incubated for 1 hr prior to butaprost-challenge measured after 2 hrs by qRT-PCR analysis; in short: as §1
[13] = biological target: Prostaglandin E2 receptor EP2 subtype (Mus musculus) (UniProt Q62053); assay: Inhibition of EP2 receptor-mediated mouse P388D1 macrophage activation assessed as inhibition of butaprost-induced IL-6 mRNA expression at 10 uM incubated for 1 hr prior to butaprost-challenge measured after 2 hrs by qRT-PCR analysis; in short: as §1
[14] = tested on: Brain; assay: Drug uptake in C57BL/6 mouse brain at 10 mg/kg, po after 1 to 2 hrs; type: ADME, organism-based; set-up: dose 10 mg/kg, route oral; details: in vivo
In short: (§2)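 Female C57BL/6 mice dosed 10 mg/kg by oral gavage or 5 mg/kg i.p. (10 mg/kg i.p. also examined for brain) in vehicle of 10% DMSO, 70% PEG400, 20% sterile water. Brain tissue collected at 1 and 2 h post-dose; brain-to-plasma ratio reported.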

[15] = tested on: Brain; assay: Drug uptake in C57BL/6 mouse brain at 10 mg/kg, ip after 1 hr; type: ADME, organism-based; set-up: dose 10 mg/kg, route intraperitoneal; details: in vivo; in short: as §2
[16] = tested on: Nucleic Acid; assay: Ratio of drug level in brain to plasma in C57BL/6 mouse at 10 mg/kg, ip; type: ADME, organism-based; set-up: dose 10 mg/kg, route intraperitoneal
In short: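 Female C57BL/6 mice dosed 10 mg/kg i.p. Plasma prepared from blood, and brain tissue collected at 1 h. Brain-to-plasma concentration ratio calculated from the two levels.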

[17] = biological target: Prostaglandin E2 receptor EP2 subtype (Mus musculus) (UniProt Q62053); assay: Inhibition of EP2 receptor-mediated mouse P388D1 macrophage activation assessed as inhibition of butaprost-induced IL-23 mRNA expression at 10 uM incubated for 1 hr prior to butaprost-challenge measured after 2 hrs by qRT-PCR analysis; in short: as §1
[18] = biological target: T2, Prostaglandin E2 receptor EP2 subtype; assay: Antagonist activity at human EP2 receptor overexpressed in rat C6 cells assessed as inhibition of PGE2-induced cAMP accumulation incubated for 10 mins prior to PGE2 addition measured after 40 mins by TR-FRET assay; type: functional, cell-based
[19] = Plasma concentration in C57BL/6 mouse at 5 mg/kg, ip after 30 mins; type: ADME, organism-based; set-up: dose 5 mg/kg, route intraperitoneal
In short: (§3)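 Female C57BL/6 mice dosed 10 mg/kg by oral gavage or 5 mg/kg i.p. in 10% DMSO/70% PEG400/20% sterile water. Blood drawn at five time points from 0.5 to 8 h and processed to plasma. Compound concentration in plasma measured; n = 3 mice per time point, mean ± SEM.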

[20] = biological target: Prostaglandin E2 receptor EP2 subtype (Mus musculus) (UniProt Q62053); assay: Inhibition of EP2 receptor-mediated mouse P388D1 macrophage activation assessed as inhibition of butaprost-induced COX-2 mRNA expression at 10 uM incubated for 1 hr prior to butaprost-challenge measured after 2 hrs by qRT-PCR analysis; in short: as §1
[21] = tested on: Brain; assay: Drug uptake in C57BL/6 mouse brain at 5 mg/kg, ip after 1 to 2 hrs; type: ADME, organism-based; set-up: dose 5 mg/kg, route intraperitoneal; details: in vivo; in short: as §2
[22] = biological target: Beta-2 adrenergic receptor (Homo sapiens) (UniProt P07550); assay: Inhibition of beta2-adrenergic receptor (unknown origin) overexpressed in rat C6G cells up to 40 uM by TR-FRET assay; type: cell-based
Chain of Beta-2 adrenergic receptor (Homo sapiens) (P07550 whole entry, looked up): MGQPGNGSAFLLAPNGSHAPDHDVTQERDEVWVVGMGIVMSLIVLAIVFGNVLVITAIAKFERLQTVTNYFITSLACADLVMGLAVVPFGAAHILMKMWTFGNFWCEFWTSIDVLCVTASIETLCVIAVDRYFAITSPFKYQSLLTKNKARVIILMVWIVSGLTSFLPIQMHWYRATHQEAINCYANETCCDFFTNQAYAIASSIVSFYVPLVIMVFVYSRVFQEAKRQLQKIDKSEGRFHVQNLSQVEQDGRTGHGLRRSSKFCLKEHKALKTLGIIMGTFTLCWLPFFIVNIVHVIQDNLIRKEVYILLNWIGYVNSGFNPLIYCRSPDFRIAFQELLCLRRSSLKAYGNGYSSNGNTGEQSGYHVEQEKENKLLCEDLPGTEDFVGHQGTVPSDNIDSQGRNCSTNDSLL

[23] = Plasma concentration in C57BL/6 mouse at 10 mg/kg, po after 30 mins; type: ADME, organism-based; set-up: dose 10 mg/kg, route oral; in short: as §3
[24] = biological target: Prostaglandin E2 receptor EP2 subtype (Mus musculus) (UniProt Q62053); assay: Inhibition of EP2 receptor-mediated mouse P388D1 macrophage activation assessed as inhibition of butaprost-induced IL-17 mRNA expression at 10 uM incubated for 1 hr prior to butaprost-challenge measured after 2 hrs by qRT-PCR analysis; in short: as §1
[25] = Inhibition of Staphylococcus aureus NadD

COc1cc(NS(=O)(=O)c2ccc(NC(=S)NC(=O)c3cccs3)cc2)nc(OC)n1
CC50 [1]: 258 µM | Kb [2]: 5.9 µM | Kb [3]: 25.2 µM

CCc1nnc(NS(=O)(=O)c2ccc(NC(=S)NC(=O)/C=C/c3ccc(OC)cc3)cc2)s1
CC50 [1]: 365 µM | Kb [2]: 0.36 µM | Kb [3]: 46.6 µM | Kb [4]: 13 µM | Kb [5]: 0.0345 µM

COc1cc(NS(=O)(=O)c2ccc(NC(=S)NC(=O)/C=C/c3ccc(F)cc3)cc2)ncn1
CC50 [1]: 378 µM | remaining at 1 h, up to 10 µM [6]: 40% | remaining at 1 h, up to 10 µM [7]: 40% | KB [3]: inactive | Kb [4]: 18.2 µM

COc1cc(NS(=O)(=O)c2ccc(NC(=S)NC(=O)c3sc4cc(F)ccc4c3Cl)cc2)nc(OC)n1
CC50 [1]: 96 µM | Kb [2]: 21 µM | Kb [3]: 8.7 µM | Kb [4]: 0.7 µM | Kb [5]: 0.108 µM

CCc1nnc(NS(=O)(=O)c2ccc(NC(=S)NC(=O)c3ccc(OC)cc3)cc2)s1
CC50 [1]: 186 µM | Kb [2]: 1.73 µM | Kb [3]: 16.1 µM

COc1ccc(NS(=O)(=O)c2ccc(NC(=S)NC(=O)/C=C/c3ccc(C)cc3)cc2)nn1
CC50 [1]: 150 µM | Kb [2]: 0.36 µM | KB [3]: inactive | Kb [4]: 20.5 µM | Kb [5]: 0.0133 µM

CCc1nnc(NS(=O)(=O)c2ccc(NC(=S)NC(=O)/C=C/c3ccc(F)cc3)cc2)s1
CC50 [1]: 326 µM | inhibition [8]: Active | inhibition [9]: Active | solubility kinetic [10]: 71 µg/mL (≈ 144 µM) | inhibition [11]: inactive | inhibition [12]: Active | inhibition [13]: Active | Drug uptake [14]: Not Active | Drug uptake [15]: Active | BPR [16]: 0.02 | remaining at 1 h, up to 10 µM [6]: 40% | inhibition [17]: Active | remaining at 1 h, up to 10 µM [7]: 40% | pIC50 [18]: 5.80 | inhibition [18]: Dose-dependent effect | concentration at 0.5 h [19]: 30 µM | inhibition [20]: Active | Drug uptake [21]: Not Active | inhibition [22]: inactive | concentration at 0.5 h [23]: 12 µM | inhibition [24]: Active | pIC50 [25]: 5.35

CCc1nnc(NS(=O)(=O)c2ccc(NC(=S)NC(=O)/C=C/c3ccccc3)cc2)s1
CC50 [1]: 370 µM | Kb [3]: 9.8 µM

CCc1nnc(NS(=O)(=O)c2ccc(NC(=S)NC(=O)/C=C/c3cccs3)cc2)s1
CC50 [1]: 330 µM | Kb [2]: 2.26 µM
